In ChEMBL document CHEMBL5038573, “Total Synthesis of Laucysteinamide A, a Monomeric Congener of Somocystinamide A” (J Nat Prod, 2021):

Experiments:
[1] = (§1) Toxicity in brine shrimp assessed as induction of lethality incubated for 24 hrs by microscopic analysis; format: organism-based, Artemia salina; settings: Artemia salina (brine shrimp)
NCI-H460 = test: Cytotoxicity against human NCI-H460 cells assessed as cell growth inhibition incubated for 48 hrs by MTT assay; format: functional, cell-based
In short: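 NCI-H460 cells seeded at 6.66 × 10³ cells/mL in RPMI 1640 with FBS and grown 24 h (37 °C, 5% CO₂). Nine half-log dilutions (top 127–300 μM) added, final 1% v/v DMSO and PEG400, six replicates per concentration. After 48 h, MTT for 25 min, then dissolved in DMSO and read at 570 and 630 nm.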

Artemia salina = test: as §1; format: organism-based
A549 = test: Cytotoxicity against human A549 cells assessed as cell growth inhibition incubated for 48 hrs by MTT assay; format: functional, cell-based; settings: A549, 48 h
[2] = Homo sapiens, NCI-H460, 48 h, read-out: IC50

Structure (SMILES) | IC50 at 24 h [1] [µM] | IC50 (NCI-H460; [2]) [µM] | IC50 (Artemia salina) | IC50 (NCI-H460; nci-h460) | IC50 (A549) [µM]
C=CC/C=C/N(C)C(=O)c1ccccc1 | > 100 | > 300 | – | – | –
C=CC/C=C/N(C)C(=O)CCCCCCCCCC/C=C/[C@@H]1CSC(C)=N1 | > 100 | 20 | – | – | –
C=CC/C=C/N(C)C(=O)CCC | > 100 | > 248 | – | – | –
CCC/C=C/N(C)C(=O)CCCCCCCCCC/C=C/[C@@H]1CSC(C)=N1 | – | 33 | Not Active | – | –
C=CC/C=C/N(C)C(=O)CCCCCCCC/C=C/[C@H](CSSC[C@@H](/C=C/CCCCCCCCC(=O)N(C)/C=C/CC=C)NC(C)=O)NC(C)=O | > 130 | – | – | Not Active | 0.046
